Results taken from ChEMBL document CHEMBL2346604, “Synthesis of nordihydroguaiaretic acid derivatives and their bioactivities on S. pombe and K562 cell lines” (Eur J Med Chem, 2013).
Converted amounts (≈) assume the structure as drawn.

What was measured:
K562 [1] = assay: Inhibitive ratio of growth metabolism of human K562 cells at 14 mg/L at 37 degC by TAM air microcalorimetry (reference value: 0%); format: functional
Procedure, shortened: (§1)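 K562 cells in supplemented RPMI 1640 (10% FBS) seeded at 1×10⁶ cells/mL with compound at graded concentrations. Heat flow recorded in real time in an eight-channel isothermal microcalorimeter (TAM Air). Rate constant k derived from thermogenic growth curves. Inhibition ratio I = (k0 − kc)/k0 × 100% relative to untreated cells, and IC50 is the concentration at I = 50%. Mean ± S.D., n = 3.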

K562 [2] = assay: Inhibitive ratio of growth metabolism of human K562 cells at 12 mg/L at 37 degC by TAM air microcalorimetry (reference value: 0%); format: functional; procedure, shortened: as §1
K562 [3] = assay: Inhibition of growth metabolism of human K562 cells assessed as growth rate constant at 14 mg/L at 37 degC by TAM air microcalorimetry; format: functional; procedure, shortened: as §1
K562 [4] = assay: Inhibition of growth metabolism of human K562 cells assessed as growth rate constant at 12 mg/L at 37 degC by TAM air microcalorimetry; format: functional; procedure, shortened: as §1
[5] = system: Schizosaccharomyces pombe; assay: Inhibitive ratio of growth metabolism of Schizosaccharomyces pombe ACCC 20047 at 400 mg/L at 32 degC by TAM air microcalorimetry (reference value: 0%); format: functional
Procedure, shortened: (§2)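 Cells seeded at 1×10⁶ cells/mL with compound at a range of concentrations. Heat output recorded continuously in a TAM Air isothermal microcalorimeter. Growth rate constant k taken from power-time curves. I = (k0 − kc)/k0 × 100%, and IC50 is the concentration giving I = 50%. n = 3.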

[6] = system: Schizosaccharomyces pombe; assay: Inhibition of growth metabolism of Schizosaccharomyces pombe ACCC 20047 assessed as growth rate constant at 400 mg/L at 32 degC by TAM air microcalorimetry; format: functional; procedure, shortened: as §2
K562 [7] = assay: Inhibition of growth metabolism of human K562 cells at 37 degC by TAM air microcalorimetry; format: functional, cell-based; procedure, shortened: as §1
K562 [8] = assay: Inhibitive ratio of growth metabolism of human K562 cells at 8 mg/L at 37 degC by TAM air microcalorimetry (reference value: 0%); format: functional; procedure, shortened: as §1
K562 [9] = assay: Inhibitive ratio of growth metabolism of human K562 cells at 6 mg/L at 37 degC by TAM air microcalorimetry (reference value: 0%); format: functional; procedure, shortened: as §1
K562 [10] = assay: Inhibitive ratio of growth metabolism of human K562 cells at 4 mg/L at 37 degC by TAM air microcalorimetry (reference value: 0%); format: functional; procedure, shortened: as §1
K562 [11] = assay: Inhibitive ratio of growth metabolism of human K562 cells at 2 mg/L at 37 degC by TAM air microcalorimetry (reference value: 0%); format: functional; procedure, shortened: as §1
K562 [12] = assay: Inhibition of growth metabolism of human K562 cells assessed as growth rate constant at 8 mg/L at 37 degC by TAM air microcalorimetry; format: functional; procedure, shortened: as §1
K562 [13] = assay: Inhibition of growth metabolism of human K562 cells assessed as growth rate constant at 6 mg/L at 37 degC by TAM air microcalorimetry; format: functional; procedure, shortened: as §1
K562 [14] = assay: Inhibition of growth metabolism of human K562 cells assessed as growth rate constant at 4 mg/L at 37 degC by TAM air microcalorimetry; format: functional; procedure, shortened: as §1
K562 [15] = assay: Inhibition of growth metabolism of human K562 cells assessed as growth rate constant at 2 mg/L at 37 degC by TAM air microcalorimetry; format: functional; procedure, shortened: as §1
[16] = system: Schizosaccharomyces pombe; assay: Inhibition of growth metabolism of Schizosaccharomyces pombe ACCC 20047 at 32 degC by TAM air microcalorimetry; format: functional, organism-based; procedure, shortened: as §2
[17] = system: Schizosaccharomyces pombe; assay: Inhibitive ratio of growth metabolism of Schizosaccharomyces pombe ACCC 20047 at 320 mg/L at 32 degC by TAM air microcalorimetry (reference value: 0%); format: functional; procedure, shortened: as §2
[18] = system: Schizosaccharomyces pombe; assay: Inhibitive ratio of growth metabolism of Schizosaccharomyces pombe ACCC 20047 at 240 mg/L at 32 degC by TAM air microcalorimetry (reference value: 0%); format: functional; procedure, shortened: as §2
[19] = system: Schizosaccharomyces pombe; assay: Inhibitive ratio of growth metabolism of Schizosaccharomyces pombe ACCC 20047 at 160 mg/L at 32 degC by TAM air microcalorimetry (reference value: 0%); format: functional; procedure, shortened: as §2
[20] = system: Schizosaccharomyces pombe; assay: Inhibitive ratio of growth metabolism of Schizosaccharomyces pombe ACCC 20047 at 80 mg/L at 32 degC by TAM air microcalorimetry (reference value: 0%); format: functional; procedure, shortened: as §2
[21] = system: Schizosaccharomyces pombe; assay: Inhibitive ratio of growth metabolism of Schizosaccharomyces pombe ACCC 20047 at 40 mg/L at 32 degC by TAM air microcalorimetry (reference value: 0%); format: functional; procedure, shortened: as §2
[22] = system: Schizosaccharomyces pombe; assay: Inhibitive ratio of growth metabolism of Schizosaccharomyces pombe ACCC 20047 at 20 mg/L at 32 degC by TAM air microcalorimetry (reference value: 0%); format: functional; procedure, shortened: as §2
[23] = system: Schizosaccharomyces pombe; assay: Inhibition of growth metabolism of Schizosaccharomyces pombe ACCC 20047 assessed as growth rate constant at 320 mg/L at 32 degC by TAM air microcalorimetry; format: functional; procedure, shortened: as §2
[24] = system: Schizosaccharomyces pombe; assay: Inhibition of growth metabolism of Schizosaccharomyces pombe ACCC 20047 assessed as growth rate constant at 240 mg/L at 32 degC by TAM air microcalorimetry; format: functional; procedure, shortened: as §2
[25] = system: Schizosaccharomyces pombe; assay: Inhibition of growth metabolism of Schizosaccharomyces pombe ACCC 20047 assessed as growth rate constant at 160 mg/L at 32 degC by TAM air microcalorimetry; format: functional; procedure, shortened: as §2
[26] = system: Schizosaccharomyces pombe; assay: Inhibition of growth metabolism of Schizosaccharomyces pombe ACCC 20047 assessed as growth rate constant at 80 mg/L at 32 degC by TAM air microcalorimetry; format: functional; procedure, shortened: as §2
[27] = system: Schizosaccharomyces pombe; assay: Inhibition of growth metabolism of Schizosaccharomyces pombe ACCC 20047 assessed as growth rate constant at 40 mg/L at 32 degC by TAM air microcalorimetry; format: functional; procedure, shortened: as §2
[28] = system: Schizosaccharomyces pombe; assay: Inhibition of growth metabolism of Schizosaccharomyces pombe ACCC 20047 assessed as growth rate constant at 20 mg/L at 32 degC by TAM air microcalorimetry; format: functional; procedure, shortened: as §2

- IC50 (K562 [7]): 11.2 µg/mL (≈ 30.5 µM)
SMILES: COc1ccc(-c2oc(-c3ccc(OC)c(OC)c3)c(C)c2C)cc1OC
- inhibition at 14 µg/mL (K562 [1]): 80%
- inhibition at 12 µg/mL (K562 [2]): 57.1%
- Activity (K562 [3]): 7.6784 ×10⁻⁵ /min
- Activity (K562 [4]): 1.65 ×10⁻⁴ /min
- inhibition at 400 µg/mL [5]: 73.2%
- Activity [6]: 0.00113 min⁻¹
- inhibition at 8 µg/mL (K562 [8]): 19.8%
- inhibition at 6 µg/mL (K562 [9]): 18.9%
- inhibition at 4 µg/mL (K562 [10]): -13.2%
- inhibition at 2 µg/mL (K562 [11]): -1.79%
- Activity (K562 [12]): 3.0855 ×10⁻⁴ /min
- Activity (K562 [13]): 3.1202 ×10⁻⁴ /min
- Activity (K562 [14]): 4.3527 ×10⁻⁴ /min
- Activity (K562 [15]): 3.9155 ×10⁻⁴ /min
- IC50 [16]: 350 µg/mL (≈ 950 µM)
- inhibition at 320 µg/mL [17]: 35.3%
- inhibition at 240 µg/mL [18]: 18%
- inhibition at 160 µg/mL [19]: -1.9%
- inhibition at 80 µg/mL [20]: -2.13%
- inhibition at 40 µg/mL [21]: -1.66%
- inhibition at 20 µg/mL [22]: -1.18%
- Activity [23]: 0.00273 min⁻¹
- Activity [24]: 0.00346 min⁻¹
- Activity [25]: 0.0043 min⁻¹
- Activity [26]: 0.00431 min⁻¹
- Activity [27]: 0.00429 min⁻¹
- Activity [28]: 0.00427 min⁻¹
